Assay results published in ChEMBL document CHEMBL3393035, “Novel agonists of benzodiazepine receptors: design, synthesis, binding assay and pharmacological evaluation of 1,2,4-triazolo[1,5-a]pyrimidinone and 3-amino-1,2,4-triazole derivatives” (Bioorg Med Chem, 2015).
The source made the active and inactive calls. No cut-off for these calls is given here.

Legend:
[1] = Displacement of [3H]-flumazenil from benzodiazepine receptor in Sprague-Dawley rat brain cortical membranes incubated for 35 mins
How it was run: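 Rat cortex membranes: homogenized in ice-cold 30 mM Tris-HCl pH 7.4, washed by repeated centrifugation at 4°C, 37°C 30 min preincubation, stored -20°C. 100 µg membrane protein in 50 mM Tris-HCl pH 7.4 with 8.6×10^-5 nmol [3H]-flumazenil plus increasing competitor, 0.5 mL, 30°C 35 min; stopped by centrifugation. NSB with 100 µM diazepam; triplicates; IC50 by nonlinear regression.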

[2] = test system: Mus musculus; test: Anticonvulsant activity in ip dosed NMRI mouse assessed as reduction in MES-induced seizures by measuring occurrence of hind limb tonic extensions dosed 30 mins before MES injection and co-treated with 10 mg/kg BZD antagonist flumazenil and measured 30 mins post MES challenge; format: functional, organism-based; design: dose 10 mg/kg; conditions: Hindlimb
How it was run: (§1)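 Male NMRI mice (18-22 g) were given drug i.p. at 5 ml/kg in DMSO:water (1:10), 30 min before maximal electroshock (60 Hz, 37.2 mA, 0.25 s). The read-out was occurrence of hind limb tonic extension.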

[3] = test system: Mus musculus; test: Anticonvulsant activity in ip dosed NMRI mouse assessed as reduction in PTZ-induced lethal convulsion dosed 30 mins before PTZ injection and co-treated with BZD antagonist flumazenil and measured 30 mins post PTZ challenge; format: functional, organism-based
How it was run: (§2)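 Male NMRI mice (18-22 g) were given drug i.p. at 5 ml/kg in DMSO:water (1:10), 30 min before PTZ 100 mg/kg i.p. (in water). Mice were watched for 30 min after PTZ and deaths were counted.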

[4] = test system: Mus musculus; test: Hypnotic effect in NMRI albino mouse assessed as potentiation of pentobarbital sleeping time by measuring duration of loss of righting reflex at 1 mg/kg, ip dosed 30 mins before pentobarbital challenge; format: functional, organism-based; design: dose 1 mg/kg
How it was run: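 Male NMRI mice (18-22 g), n=8 per group, received diazepam i.p. in DMSO:water (1:10), 5 ml/kg. Pentobarbital 65 mg/kg i.p. followed 30 min later. Sleep time was the duration of loss of righting reflex; mice were kept on an electric blanket against hypothermia. Data are mean + SEM.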

[5] = test system: Mus musculus; test: Anticonvulsant activity in ip dosed NMRI mouse assessed as reduction in PTZ-induced lethal convulsion dosed 30 mins before PTZ injection and measured 30 mins post PTZ challenge; format: functional; how it was run: as §2
[6] = test system: Mus musculus; test: Anticonvulsant activity in ip dosed NMRI mouse assessed as reduction in MES-induced seizures by measuring occurrence of hind limb tonic extensions dosed 30 mins before MES injection and measured 30 mins post MES challenge; format: functional; conditions: Hindlimb; how it was run: as §1
[7] = test system: Mus musculus; test: Hypnotic effect in NMRI albino mouse assessed as potentiation of pentobarbital sleeping time by measuring duration of loss of righting reflex at 0.625 mg/kg, ip dosed 30 mins before pentobarbital challenge; format: functional, organism-based; design: dose 0.625 mg/kg
How it was run: (§3)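 Male NMRI mice, 18-22 g, 12 weeks old. Test agent and flumazenil (10 mg/kg) in DMSO:water 1:10, 5 ml/kg i.p., 30 min before pentobarbital 65 mg/kg i.p. (in water). Sleep time is the duration of loss of righting reflex. Mice kept on an electric blanket to prevent hypothermia. n=8 per group, mean + SEM.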

[8] = test system: Mus musculus; test: Induction of anterograde amnesia in NMRI albino mouse assessed as reduction in latency to enter dark compartment at 0.325 to 2.5 mg/kg, ip by passive avoidance test; format: functional, organism-based
How it was run: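 Male NMRI mice (18-22 g) dosed i.p. in DMSO:water 1:10 (5 ml/kg), 30 min before the test; midazolam 1 mg/kg i.p. in water as reference. On the testing day, 24 h after training, each mouse is placed in the lit compartment and latency to enter the dark compartment is recorded. n=8 per group, mean + SEM.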

[9] = test system: Mus musculus; test: Hypnotic effect in NMRI albino mouse assessed as potentiation of pentobarbital sleeping time by measuring duration of loss of righting reflex at 1.25 to 5 mg/kg, ip co-treated with 10 mg/kg BZD receptor antagonist flumazenil; format: functional, organism-based; how it was run: as §3
[10] = test system: Mus musculus; test: Toxicity in NMRI albino mouse at 150 mg/kg, ip assessed as induction hypnosis measured after 24 hrs post dose; format: organism-based; design: dose 150 mg/kg, route intraperitoneal; conditions: in vivo
How it was run: (§4)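 Ten randomly selected male NMRI mice given single i.p. doses of 50 or 150 mg/kg in DMSO:water 1:10 (5 ml/kg), then observed for 24 h for toxic reactions, sedation and hypnosis.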

[11] = test system: Mus musculus; test: Hypnotic effect in NMRI albino mouse assessed as potentiation of pentobarbital sleeping time by measuring duration of loss of righting reflex dosed intraperitoneally 30 mins before pentobarbital challenge; format: functional; how it was run: as §3
[12] = test system: Mus musculus; test: Toxicity in NMRI albino mouse at 50 mg/kg, ip assessed as induction hypnosis measured after 24 hrs post dose; format: organism-based; design: dose 50 mg/kg, route intraperitoneal; conditions: in vivo; how it was run: as §4
[13] = test system: Mus musculus; test: Toxicity in NMRI albino mouse at 150 mg/kg, ip assessed as induction of toxic reactions measured after 24 hrs post dose; format: organism-based; design: dose 150 mg/kg, route intraperitoneal; conditions: in vivo; how it was run: as §4
[14] = test system: Mus musculus; test: Toxicity in NMRI albino mouse at 50 mg/kg, ip assessed as induction sedation measured after 24 hrs post dose; format: organism-based; design: dose 50 mg/kg, route intraperitoneal; conditions: in vivo; how it was run: as §4
[15] = test system: Mus musculus; test: Toxicity in NMRI albino mouse at 150 mg/kg, ip assessed as induction sedation measured after 24 hrs post dose; format: organism-based; design: dose 150 mg/kg, route intraperitoneal; conditions: in vivo; how it was run: as §4
[16] = test system: Mus musculus; test: Toxicity in NMRI albino mouse at 50 mg/kg, ip assessed as induction of toxic reactions measured after 24 hrs post dose; format: organism-based; design: dose 50 mg/kg, route intraperitoneal; conditions: in vivo; how it was run: as §4
[17] = test system: Mus musculus; test: Induction of anterograde amnesia in NMRI albino mouse assessed as reduction in latency to enter dark compartment at 1 mg/kg, ip by passive avoidance test; format: functional, organism-based; design: dose 1 mg/kg
How it was run: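 Male NMRI mice (18-22 g), n=8 per group, received midazolam i.p. in distilled water, 5 ml/kg. In the passive avoidance test, mice were placed in the lit compartment on the testing day, 24 h later, and latency to enter the dark compartment was recorded. Data are mean + SEM.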

SMILES: Nc1nnc(-c2ccccc2)n1Cc1ccccc1
- IC50 [1]: 0.87 nM
- Ki [1]: 0.53 nM

SMILES: Cc1cc(=O)n2nc(-c3ccccc3)n(Cc3ccccc3)c2n1
- IC50 [1]: 2.39 nM
- Ki [1]: 1.46 nM

SMILES: Nc1nnc(-c2ccccc2)n1Cc1ccc(F)cc1
- IC50 [1]: 4.45 nM
- Ki [1]: 2.73 nM

SMILES: CN1C(=O)CN=C(c2ccccc2)c2cc(Cl)ccc21 [DIAZEPAM]
- Activity [2]: inactive
- IC50 [1]: 2.5 nM
- Ki [1]: 1.53 nM
- Activity [3]: inactive
- Activity [4]: Active
- ED50 [5]: 0.75 mg/kg
- ED50 [6]: 0.74 mg/kg

SMILES: Cc1cc(=O)n2nc(-c3ccccc3)n(Cc3ccc(F)cc3)c2n1
- IC50 [1]: 1.59 nM
- Ki [1]: 0.97 nM

SMILES: Cc1cc(=O)n2nc(-c3ccccc3)n(Cc3ccccc3Cl)c2n1
- Activity [2]: inactive
- Activity [7]: inactive
- Activity [8]: Active
- Activity [9]: inactive
- IC50 [1]: 0.68 nM
- Ki [1]: 0.42 nM
- Activity [3]: inactive
- Activity [10]: Toxic
- Activity [11]: Dose-dependent effect
- ED50 ([11]; ip): 5 mg/kg
- Activity [12]: Toxic
- Activity [13]: Non-toxic
- Activity [14]: Toxic
- ED50 [5]: 56.6 mg/kg
- Activity [15]: Toxic
- Activity [16]: Non-toxic
- ED50 [6]: 15 mg/kg

SMILES: Cc1ncc2n1-c1ccc(Cl)cc1C(c1ccccc1F)=NC2
- Activity [17]: Active

SMILES: Nc1nnc(-c2ccccc2)n1Cc1ccccc1Cl
- IC50 [1]: 2.24 nM
- Ki [1]: 1.37 nM
